Rad51 HR inh: Rad51 (human) homologous recombination inhibition | actives 0.085% (n = 200,000) | Q06609 | hRad51 DNA strand exchange, fluorescence dequenching | inhibition, % at 10 µM;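 active = inhibition above 40% at the single screening dose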;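 also: 0% = DMSO control wells and 100% = blanks with heterologous ssDNA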
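Material: hRad51 filaments on single-stranded DNA; Reagent: Donor/quencher-labelled 47-bp dsDNA substrate; Compound: 10 µM final, single point; Schedule: 37 °C 15-min filament assembly, 30-min compound preincubation, 15-min exchange; Technique: FRET fluorescence, excitation 485 nm, emission 520 nm; Benchmarks: control wells and blank wells on each plate.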
m-calpain inh: calpain II (pig) inhibition | purified calpain II, fluorogenic peptide substrate, 30 min | actives 0.37% (n = 220,000) | AID 1236 | inhibition, % at 16 µM;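 active = inhibition above about 50%, limit read from the data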
PMI activator: increases human mannose-6-phosphate isomerase activity; purified human PMI, coupled resazurin fluorescence, 20 min; hits give high values; 1 = vehicle control, 0 substrate-free wells; activation factor at 20 µM; actives 0.005% (n = 190,000); AID 1214; P34949;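 active = activation factor of 2 or more at 20 µM, relative to plate controls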
Target sequence (P34949 whole entry, looked up): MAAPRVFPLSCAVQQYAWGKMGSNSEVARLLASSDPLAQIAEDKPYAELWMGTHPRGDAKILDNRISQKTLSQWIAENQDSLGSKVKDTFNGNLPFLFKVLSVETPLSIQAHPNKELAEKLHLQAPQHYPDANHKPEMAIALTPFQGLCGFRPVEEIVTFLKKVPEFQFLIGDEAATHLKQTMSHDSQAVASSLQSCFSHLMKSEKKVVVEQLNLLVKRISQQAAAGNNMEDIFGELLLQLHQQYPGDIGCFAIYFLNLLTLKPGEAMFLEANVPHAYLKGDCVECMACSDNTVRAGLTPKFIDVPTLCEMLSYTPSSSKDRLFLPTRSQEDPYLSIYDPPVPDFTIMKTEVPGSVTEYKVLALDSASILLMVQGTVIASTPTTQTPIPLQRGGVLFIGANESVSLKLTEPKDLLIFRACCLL
WT yeast gro inh: growth inhibition of WT yeast, mitochondrial fusion screen. mitochondrial fusion phenotypic screen, WT strain. inhibition, % at 10 µM. actives 2.1% (n = 190,000). AID 1362; in the data active = inhibition above about 58%; tested in S. cerevisiae
L major viab: inhibitors of Leishmania major promastigote growth; inhibition, % at 10 µM; actives 9% (n = 200,000); Leishmania major promastigotes, resazurin fluorescence viability; in the data active = inhibition above about 50%;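 also: promastigotes grown with compound for 44 hours at 28 °C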
PMI act hi M6P: PMI (human) activation, high substrate | coupled PMI enzyme assay, resazurin fluorescence, 20 min; hits give high values; 1 = untreated enzyme, 0 = substrate-free blank | activation factor at 20 µM | actives 0.34% (n = 190,000);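 active = activation factor of 2 or more at 20 µM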
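Test system – human PMI in coupled enzyme assay · Timing – 20 min incubation at room temperature · Detection – Diaphorase-driven resazurin-to-resorufin fluorescence, excitation 544, emission 590 nm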
Starred values were filed as active, the others as inactive; i = inactive; / = not tested or not shown. Hits are enriched below; roughly 9.8% of the tested compounds scored in any of these assays.

SMILES	Rad51 HR inh	m-calpain inh	PMI activator	WT yeast gro inh	L major viab	PMI act hi M6P
Fc1ccc(C2=CCN(C(c3ccc(Cl)cc3)c3nnnn3Cc3ccccc3)CC2)cc1 (stereo not given)	9	8	0.8	25	38	0.9
O=C(NCCN1CCOCC1)c1ccc(Cl)nc1	40*	-25	/	/	/	/
CN1CCC(O)(c2ccccc2)C(C(=O)c2ccccc2)C1 (stereo not given)	0	-6	0.9	8	50	1
CCN1C(=O)NC(=O)/C(=C/c2cc(C)n(-c3sc(C)c(C)c3C#N)c2C)C1=O	-5	7	1.5	10	0	1.6
CN1C(=O)C(=Cc2ccccc2OCc2ccc(C(=O)O)cc2)C(=O)N(C)C1=O	4	-14	1.1	-16	-9	1.1
N[C@@H](Cc1c[nH]c2ccccc12)c1nnc(SCc2ccc(Cl)cc2)o1	-2	7	0.9	62*	0	0.9
O=C(CN1CC=C(c2ccccc2)CC1)Nc1c(Cl)cccc1Cl	-36	7	1.2	-31	5	0.9
C1=C(c2c[nH]c3ccccc23)CCN(Cc2ccccc2)C1	10	23	1	20	39	1
CNc1cc(N2CCNCC2)ccc1[N+](=O)[O-]	/	23	1	2	6	0.7
CCOC(=O)c1c(-n2c(C)cc(/C=C3/C(=O)NC(=O)N(CC)C3=O)c2C)sc2c1CCCC2	-13	/	/	/	96*	/
Nc1cc(Cl)c2nonc2c1[N+](=O)[O-]	-9	-13	0.8	-4	98*	1
CCOP(=O)(OCC)c1ccc(OP(=O)(c2cccc([N+](=O)[O-])c2)c2cccc([N+](=O)[O-])c2)cc1	0	-19	/	/	/	/
Cn1cccc1/C=C1/C(=O)NC(=O)N(C(C)(C)C)C1=O	23	11	/	/	/	/
CC(C)CCn1c(=O)c(C(=O)Nc2ccccc2S(N)(=O)=O)c(O)c2ccccc21	-1	-59	0.9	27	100*	0.9
CC(C)Oc1ccc(CCN)cc1Cl	/	0	0.9	6	26	1
FC(F)(F)c1cccc(-n2nnnc2C2(N3CCOCC3)CCCCC2)c1	/	10	0.9	-4	84*	0.9
Cc1ccc(OCC(=O)N2CCN(Cc3ccc4c(c3)OCO4)CC2)cc1	-9	19	1	17	83*	1
Cc1ccc(CN2CCCC(C(=O)c3cccc(C(F)(F)F)c3)C2)o1 (stereo not given)	-3	-6	0.9	15	47	1
CN1CCc2nc(SCc3ccccc3Br)c(C#N)cc2C1	-22	28	1	56	65*	0.7
Cn1cccc1/C=C1\C(=O)NC(=O)N(CCC2=CCCCC2)C1=O	-12	-25	0.9	-4	-3	0.9
COc1ccc(-n2cnc3cc(C(=O)N4CCC5(CC4)OCCO5)ccc32)cc1	/	-14	1	3	-1	1
O=C(c1cccc(C(F)(F)F)c1)C1CCCN(Cc2ccccc2O)C1 (stereo not given)	/	41	0.9	28	84*	0.9
Cc1cc(C=O)c(C)n1C1CC1	4	-19	1	4	-3	1
O=c1c2ccccc2[nH]c(=S)n1-c1ccc2c(c1)OCO2	/	-4	1.1	63*	1	1
CC1C(c2cccs2)=[N+]([O-])C(C)(C(=O)c2cccs2)N1O (stereo not given)	10	26	1	14	-6	1
SMILES	Rad51 HR inh	m-calpain inh	PMI activator	WT yeast gro inh	L major viab	PMI act hi M6P
Cc1ccc(N/N=C/c2c(O)n(-c3ccccc3)c(=O)[nH]c2=O)cc1	-2	-5	1.6	52	92*	2.5*
COc1ccc(C2NCCc3[nH]cnc32)cc1 (stereo not given)	2	-23	1	-19	-6	1
CCCCn1c(O)c(C(C)=NCc2ccco2)c(=O)[nH]c1=O	/	8	/	/	/	/
O=C(c1ccccc1F)c1cn(Cc2ccccc2)c2ccccc12	4	-1	0.9	8	54*	0.9
Cc1nn(C)cc1/C=C1/CC2C3CC=C4CC(O)CCC4(C)C3CCC2(C)C1=O (stereo not given)	-2	/	/	/	5	/
COc1ccccc1Cn1c(SCC(=O)C(C)(C)C)nc2cc(C(=O)N3CCC4(CC3)OCCO4)ccc2c1=O	10	-41	0.9	8	57*	0.9
CCN1CCC2(CC1)NC(=O)c1ccccc1O2	/	15	1.1	4	-3	1
CCOC(=O)c1c(C)n(Cc2ccccc2)c2ccc(OCC(O)Cn3nc(C)nc3C)cc12 (stereo not given)	/	-105	0.8	7	12	0.9
CN1CCC(N(C)c2nc(-c3ccccc3)nc3ccccc23)CC1	0	-34	0.9	33	101*	0.9
COc1ccc(N2C(=O)/C(=C/C=C/c3ccccc3[N+](=O)[O-])C(=O)NC2=S)cc1	-8	-16	1.2	-11	92*	1.1
COc1cc(CN=Cc2c(O)n(C(C)(C)C)c(=O)[nH]c2=O)cc(OC)c1	7	20	/	/	/	/
c1ccc(-c2ccc(-c3n(-c4ccccn4)c4ccccc4[n+]3-c3ccccn3)cc2)cc1	9	i	1.2	16	88*	1
O=C(/C=C/c1ccccc1)c1c(O)n(CCc2ccccc2)c(=O)[nH]c1=O	0	-18	0.9	-6	60*	0.9
CCN1C[C@]2(COC)CC[C@H](O)[C@@]34C5C[C@@H]6[C@@H](OC)C[C@@](O)(C5[C@H]6O)[C@](O)([C@@H](OC)C23)[C@@H]14 (stereo not given in full)	6	/	/	/	/	/
CC(C)CN(C(=O)CN1CC=C(c2ccccc2)CC1)c1c(N)n(CC(C)C)c(=O)[nH]c1=O	-5	-5	1	0	-5	0.8
COc1ccccc1OCCCn1cc(C=O)c2ccccc21	-4	11	0.9	24	4	1
O=C1NC(=O)N(Cc2ccco2)C(=O)/C1=C/c1ccc(-c2cccc([N+](=O)[O-])c2)o1	-8	-6	1.1	13	99*	1.2
O=c1[nH]c(=O)n(C2CCCCC2)c(O)c1/C=C/C=Nc1ccccc1	i	4	/	/	/	/
CC(c1ccccc1F)n1cc(C(=O)Nc2ccc3nc[nH]c3c2)nn1 (stereo not given)	0	11	1	-9	72*	0.9

Assay outcomes as filed in PubChem BioAssay.
